Source: ChEMBL document CHEMBL1139880, “Potent and selective agonists of human melanocortin receptor 5: cyclic analogues of alpha-melanocyte-stimulating hormone” (J Med Chem, 2007)
Values belong to the compound of their own block, whether it stands above or below them. Starred links: 1 amine or outer side, 2 acyl side, 3 side chain; linkers in the order of their positions; H or OH if unused. Positions of bridges follow the written chain, without caps; N, C: chain ends. Non-standard residues stand in square brackets, D forms with d. Residues, ends and D or L forms follow the SMILES beside them. X4 = O=C([C@H](CC1CCC(C2CCCCC2)CC1)N[*:1])[*:2]; X3 = O=C([C@H]1CC2CCCCC2N1[*:1])[*:2]; Pip = O=C(O)[C@@H]1CCCCN1; Nle = CCCC[C@H](N)C(=O)O

What was measured:
[1] = target: T1, Melanocortin receptor 3 (Homo sapiens, UniProt P41968); experiment: Agonist activity at human MC3R expressed in CHO cells assessed as cAMP accumulation at 1 uM relative to [125I]NDPalphaMSH; format: functional, cell-based
[2] = target: T2, Melanocortin receptor 4 (Homo sapiens, UniProt P32245); experiment: Agonist activity at human MC4R expressed in CHO cells assessed as cAMP accumulation at 1 uM relative to [125I]NDPalphaMSH; format: functional, cell-based
[3] = target: T3, Melanocyte-stimulating hormone receptor (Homo sapiens, UniProt Q01726); experiment: Agonist activity at human melanocortin receptor 1b expressed in CHO cells assessed as cAMP accumulation at 1 uM relative to [125I]NDPalphaMSH; format: functional, cell-based
Target sequence in this assay (Q01726 whole entry, looked up): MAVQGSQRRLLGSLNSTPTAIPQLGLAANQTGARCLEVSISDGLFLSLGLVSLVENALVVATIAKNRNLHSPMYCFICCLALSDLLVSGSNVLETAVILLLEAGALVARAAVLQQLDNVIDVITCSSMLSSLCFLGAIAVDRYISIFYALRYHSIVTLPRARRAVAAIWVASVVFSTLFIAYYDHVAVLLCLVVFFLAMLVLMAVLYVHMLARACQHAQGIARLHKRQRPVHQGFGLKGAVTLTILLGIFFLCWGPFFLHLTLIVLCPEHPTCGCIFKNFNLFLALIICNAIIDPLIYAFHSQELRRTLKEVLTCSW

[4] = species: Homo sapiens; experiment: Selectivity for human cloned MC5R over human cloned MC1bR
[5] = target: T3, Melanocyte-stimulating hormone receptor; experiment: Agonist activity at human melanocortin receptor 1b expressed in CHO cells assessed as cAMP accumulation relative to [125I]NDPalphaMSH; format: functional, cell-based
Target sequence in this assay (Q01726 whole entry, looked up): as above

[6] = target: Melanocortin receptor (M4 and M5) (Homo sapiens) (UniProt P32245+P33032); experiment: Selectivity for human cloned MC5R over human cloned MC4R; format: protein assay
[7] = species: Homo sapiens; experiment: Selectivity for human cloned MC5R over human cloned MC3R
[8] = target: T2, Melanocortin receptor 4; experiment: Agonist activity at human MC4R expressed in CHO cells assessed as cAMP accumulation at 10 uM relative to [125I]NDPalphaMSH; format: functional, cell-based
[9] = target: T1, Melanocortin receptor 3; experiment: Agonist activity at human MC3R expressed in CHO cells assessed as cAMP accumulation at […] relative to [125I]NDPalphaMSH; format: functional, cell-based
[10] = target: T2, Melanocortin receptor 4; experiment: Agonist activity at human MC4R expressed in CHO cells assessed as cAMP accumulation at 2 uM relative to [125I]NDPalphaMSH; format: functional, cell-based; conditions: filed as partial agonist
[11] = target: T1, Melanocortin receptor 3; experiment: Agonist activity at human MC3R expressed in CHO cells assessed as cAMP accumulation at 2 uM relative to [125I]NDPalphaMSH; format: functional, cell-based
[12] = target: T1, Melanocortin receptor 3; experiment: Agonist activity at human MC3R expressed in CHO cells assessed as cAMP accumulation; format: functional, cell-based; conditions: cho
How it was run: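 Dissociated CHO cells were spun 5 min and resuspended in Earle's balanced salt solution with 10 mM HEPES pH 7.5, 5 mM MgCl2, 1 mM glutamine and 1 mg/mL BSA. They were incubated 40 min at room temperature with compound (0.003–5000 nM) plus 0.6 mM IBMX, then lysed with 0.1 M HCl. cAMP was measured by Flashplate cAMP assay.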

[13] = target: T4, Melanocortin receptor 5 (Homo sapiens, UniProt P33032); experiment: Displacement of [125I]NDPalphaMSH from human cloned MC5R expressed in CHO cells; format: cell-based; conditions: cho
[14] = target: T1, Melanocortin receptor 3; experiment: Displacement of [125I]NDPalphaMSH from human cloned MC3R expressed in CHO cells; format: cell-based; conditions: cho
[15] = target: T4, Melanocortin receptor 5; experiment: Agonist activity at human MC5R expressed in CHO cells assessed as cAMP accumulation; format: functional, cell-based; conditions: cho
[16] = target: T2, Melanocortin receptor 4; experiment: Inhibition of human cloned MC4R expressed in CHO cells at 2 uM relative to [125I]NDPalphaMSH; format: cell-based
[17] = target: T3, Melanocyte-stimulating hormone receptor; experiment: Displacement of [125I]NDPalphaMSH from human cloned melanocortin receptor 1b expressed in CHO cells; format: cell-based; conditions: cho
Target sequence in this assay (Q01726 whole entry): as the sequence (Q01726 whole entry, looked up) above

[18] = target: T2, Melanocortin receptor 4; experiment: Agonist activity at human MC4R expressed in CHO cells assessed as cAMP accumulation at […] relative to [125I]NDPalphaMSH
[19] = target: T1, Melanocortin receptor 3; experiment: Agonist activity at human MC3R expressed in CHO cells assessed as cAMP accumulation at 10 uM relative to [125I]NDPalphaMSH; format: functional, cell-based

Melanocortin receptor (M4 and M5) (Homo sapiens), sequence (P32245 whole entry, looked up): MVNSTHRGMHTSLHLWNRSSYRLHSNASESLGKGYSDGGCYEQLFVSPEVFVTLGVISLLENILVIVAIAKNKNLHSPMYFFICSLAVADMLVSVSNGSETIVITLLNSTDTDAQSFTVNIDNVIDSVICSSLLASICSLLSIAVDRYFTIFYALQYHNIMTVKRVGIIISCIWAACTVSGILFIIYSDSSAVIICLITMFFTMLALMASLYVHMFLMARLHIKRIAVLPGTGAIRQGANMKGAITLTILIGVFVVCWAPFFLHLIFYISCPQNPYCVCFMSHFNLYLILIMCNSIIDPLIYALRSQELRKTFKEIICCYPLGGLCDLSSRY
Melanocortin receptor (M4 and M5) (Homo sapiens), sequence (P33032 whole entry, looked up): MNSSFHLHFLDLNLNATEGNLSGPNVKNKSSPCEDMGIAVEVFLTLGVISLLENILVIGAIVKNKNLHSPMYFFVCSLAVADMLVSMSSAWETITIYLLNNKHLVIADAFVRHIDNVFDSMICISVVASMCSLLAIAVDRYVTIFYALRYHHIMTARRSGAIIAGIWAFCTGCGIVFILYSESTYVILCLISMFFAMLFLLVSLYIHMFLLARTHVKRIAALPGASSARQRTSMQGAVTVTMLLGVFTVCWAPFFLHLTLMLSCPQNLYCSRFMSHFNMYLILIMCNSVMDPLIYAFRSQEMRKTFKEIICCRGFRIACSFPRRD
T2 sequence (P32245 whole entry): as the sequence (P32245 whole entry, looked up) above
T1 sequence (P41968 whole entry): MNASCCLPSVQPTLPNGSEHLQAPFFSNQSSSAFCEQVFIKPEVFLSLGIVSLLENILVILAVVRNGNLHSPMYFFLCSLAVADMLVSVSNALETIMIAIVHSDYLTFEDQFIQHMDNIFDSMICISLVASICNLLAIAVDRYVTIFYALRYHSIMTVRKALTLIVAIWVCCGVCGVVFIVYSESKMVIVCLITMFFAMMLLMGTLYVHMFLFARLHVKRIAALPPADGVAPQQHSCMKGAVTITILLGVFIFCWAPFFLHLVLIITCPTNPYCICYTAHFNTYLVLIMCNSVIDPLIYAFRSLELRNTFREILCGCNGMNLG
T4 sequence (P33032 whole entry): as the sequence (P33032 whole entry, looked up) above

Activity [1]: 1%
Activity ([2]; filed as partial agonist): 43%
Compound: CCCC[C@H](NC(C)=O)C(=O)N[C@H]1CC(=O)NCCCC[C@@H](C(N)=O)NC(=O)[C@H](Cc2c[nH]c3ccccc23)NC(=O)[C@@H]2CCCCN2C(=O)[C@H](Cc2ccc(-c3ccccc3)cc2)NC(=O)[C@H](C2CCCCC2)NC1=O

Activity [3]: 16%
Activity [1]: 0%
Activity ([2]; filed as agonist): 72%
Compound: CCCC[C@H](NC(C)=O)C(=O)N[C@H]1CC(=O)NCCCC[C@@H](C(N)=O)NC(=O)[C@H](Cc2c[nH]c3ccccc23)NC(=O)[C@@H]2CCCCN2C(=O)[C@H](Cc2ccc(-c3ccccc3)cc2)NC(=O)[C@H](c2ccccc2)NC1=O

Ratio IC50 [4]: 670
Activity [1]: 3%
Activity [5]: 33%
Activity ([2]; filed as agonist): 77%
Compound: CCCC[C@H](NC(C)=O)C(=O)N[C@H]1CC(=O)NCCCC[C@@H](C(N)=O)NC(=O)[C@H](Cc2c[nH]c3ccccc23)NC(=O)[C@@H]2CCCCN2C(=O)[C@H](Cc2ccc(-c3ccccc3)cc2)NC(=O)[C@H](C(C)C)NC1=O

Ratio IC50 [6]: 340
Ratio IC50 [4]: 720
Ratio IC50 [7]: 217
Activity ([8]; filed as partial agonist): 40%
Activity [9]: 2%
Compound: CCCC[C@H](NC(C)=O)C(=O)N[C@H]1CC(=O)NCCCC[C@@H](C(N)=O)NC(=O)[C@H](Cc2c[nH]c3ccccc23)NC(=O)[C@@H]2CCCN2C(=O)[C@H](Cc2ccc(-c3ccccc3)cc2)NC(=O)[C@@H]2CCCN2C1=O

Ratio IC50 [6]: > 5000
Ratio IC50 [4]: > 5000
Ratio IC50 [7]: > 5000
Activity [10]: 40%
Activity [11]: 5%
Compound: CCCC[C@H](NC(C)=O)C(=O)N[C@H]1CC(=O)NCCCC[C@@H](C(N)=O)NC(=O)[C@H](Cc2c[nH]c3ccccc23)NC(=O)[C@@H]2CCCCN2C(=O)[C@H](Cc2ccc(-c3ccccc3)cc2)NC(=O)[C@@H]2CC3CCCCC3N2C1=O (stereo not given in full)

Ratio IC50 [6]: 1060
Ratio IC50 [4]: 430
Ratio IC50 [7]: 1800
Activity [11]: 8%
Activity [2]: 9%
Compound: CCCC[C@H](NC(C)=O)C(=O)N[C@H]1CC(=O)NCCCC[C@@H](C(N)=O)NC(=O)[C@H](Cc2c[nH]c3ccccc23)NC(=O)[C@@H]2CCCCN2C(=O)[C@H](Cc2ccc(-c3ccccc3)cc2)NC(=O)[C@@H]2CCCN2C1=O

Activity [3]: 13%
EC50 [12]: > 500 nM
IC50 [13]: 700 nM (antagonist)
IC50 [14]: > 1000 nM
Ratio IC50 [4]: 1.8
EC50 [15]: > 500 nM
inhibition [16]: 25%
IC50 [17]: 1300 nM (antagonist)
Activity ([2]; filed as partial agonist): 39%
Compound: CCCC[C@H](NC(C)=O)C(=O)N[C@H]1CC(=O)NCCCC[C@@H](C(N)=O)NC(=O)[C@H](Cc2c[nH]c3ccccc23)NC(=O)[C@@H]2CCCCN2C(=O)[C@H](CC2CCC(C3CCCCC3)CC2)NC(=O)[C@H]2CC3CCCCC3N2C1=O (stereo not given in full) (Ac-[Nle]D[X3][X4][Pip]WK-NH2; lactam 2-7)

Ratio IC50 [6]: 260
Activity [18]: 0%
Ratio IC50 [4]: 260
Ratio IC50 [7]: 1440
Activity [9]: 10%
Compound: CCCC[C@H](NC(C)=O)C(=O)N[C@H]1CC(=O)NCCCC[C@@H](C(N)=O)NC(=O)[C@H](Cc2c[nH]c3ccccc23)NC(=O)[C@@H]2CCCCN2C(=O)[C@H](Cc2ccc(-c3ccccc3)cc2)NC(=O)[C@@H]2Cc3ccccc3CN2C1=O

Activity [8]: 6%
Activity [19]: 2%
Compound: CCCC[C@H](NC(C)=O)C(=O)N[C@H]1CC(=O)NCCCC[C@@H](C(N)=O)NC(=O)[C@H](Cc2cc3ccccc3[nH]2)NC(=O)[C@@H]2CCCN2C(=O)[C@@H](Cc2ccccc2)NC(=O)[C@H](Cc2cnc[nH]2)NC1=O
